Active and inactive are the calls of the source. The rule behind the calls is not given here.
Assays:
Dengue virus = experiment: Inhibition of Dengue virus NS2B-NS3 serine protease expressed in Escherichia coli BL 21 (DE3) at 50 uM preincubated for 15 mins before substrate addition measured after 15 mins by fluorimetric analysis
In short: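 Recombinant NS2B hydrophilic cofactor linked through a glycine linker to NS3pro, His-purified on Ni2+ resin. Enzyme preincubated 15 min with inhibitor at 50 μM. Internally quenched substrate added to 50 μM final. Fluorescence read at ex 320/em 405 nm for 15 min, with initial slope per second as activity. Triplicate runs averaged.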

[1] = molecular target: Genome polyprotein (West Nile virus) (UniProt P06935); experiment: Inhibition of West Nile virus NS2B-NS3 serine protease at 50 uM preincubated for 15 mins before substrate addition measured after 15 mins by fluorimetric analysis
Genome polyprotein (West Nile virus), sequence (P06935 whole entry): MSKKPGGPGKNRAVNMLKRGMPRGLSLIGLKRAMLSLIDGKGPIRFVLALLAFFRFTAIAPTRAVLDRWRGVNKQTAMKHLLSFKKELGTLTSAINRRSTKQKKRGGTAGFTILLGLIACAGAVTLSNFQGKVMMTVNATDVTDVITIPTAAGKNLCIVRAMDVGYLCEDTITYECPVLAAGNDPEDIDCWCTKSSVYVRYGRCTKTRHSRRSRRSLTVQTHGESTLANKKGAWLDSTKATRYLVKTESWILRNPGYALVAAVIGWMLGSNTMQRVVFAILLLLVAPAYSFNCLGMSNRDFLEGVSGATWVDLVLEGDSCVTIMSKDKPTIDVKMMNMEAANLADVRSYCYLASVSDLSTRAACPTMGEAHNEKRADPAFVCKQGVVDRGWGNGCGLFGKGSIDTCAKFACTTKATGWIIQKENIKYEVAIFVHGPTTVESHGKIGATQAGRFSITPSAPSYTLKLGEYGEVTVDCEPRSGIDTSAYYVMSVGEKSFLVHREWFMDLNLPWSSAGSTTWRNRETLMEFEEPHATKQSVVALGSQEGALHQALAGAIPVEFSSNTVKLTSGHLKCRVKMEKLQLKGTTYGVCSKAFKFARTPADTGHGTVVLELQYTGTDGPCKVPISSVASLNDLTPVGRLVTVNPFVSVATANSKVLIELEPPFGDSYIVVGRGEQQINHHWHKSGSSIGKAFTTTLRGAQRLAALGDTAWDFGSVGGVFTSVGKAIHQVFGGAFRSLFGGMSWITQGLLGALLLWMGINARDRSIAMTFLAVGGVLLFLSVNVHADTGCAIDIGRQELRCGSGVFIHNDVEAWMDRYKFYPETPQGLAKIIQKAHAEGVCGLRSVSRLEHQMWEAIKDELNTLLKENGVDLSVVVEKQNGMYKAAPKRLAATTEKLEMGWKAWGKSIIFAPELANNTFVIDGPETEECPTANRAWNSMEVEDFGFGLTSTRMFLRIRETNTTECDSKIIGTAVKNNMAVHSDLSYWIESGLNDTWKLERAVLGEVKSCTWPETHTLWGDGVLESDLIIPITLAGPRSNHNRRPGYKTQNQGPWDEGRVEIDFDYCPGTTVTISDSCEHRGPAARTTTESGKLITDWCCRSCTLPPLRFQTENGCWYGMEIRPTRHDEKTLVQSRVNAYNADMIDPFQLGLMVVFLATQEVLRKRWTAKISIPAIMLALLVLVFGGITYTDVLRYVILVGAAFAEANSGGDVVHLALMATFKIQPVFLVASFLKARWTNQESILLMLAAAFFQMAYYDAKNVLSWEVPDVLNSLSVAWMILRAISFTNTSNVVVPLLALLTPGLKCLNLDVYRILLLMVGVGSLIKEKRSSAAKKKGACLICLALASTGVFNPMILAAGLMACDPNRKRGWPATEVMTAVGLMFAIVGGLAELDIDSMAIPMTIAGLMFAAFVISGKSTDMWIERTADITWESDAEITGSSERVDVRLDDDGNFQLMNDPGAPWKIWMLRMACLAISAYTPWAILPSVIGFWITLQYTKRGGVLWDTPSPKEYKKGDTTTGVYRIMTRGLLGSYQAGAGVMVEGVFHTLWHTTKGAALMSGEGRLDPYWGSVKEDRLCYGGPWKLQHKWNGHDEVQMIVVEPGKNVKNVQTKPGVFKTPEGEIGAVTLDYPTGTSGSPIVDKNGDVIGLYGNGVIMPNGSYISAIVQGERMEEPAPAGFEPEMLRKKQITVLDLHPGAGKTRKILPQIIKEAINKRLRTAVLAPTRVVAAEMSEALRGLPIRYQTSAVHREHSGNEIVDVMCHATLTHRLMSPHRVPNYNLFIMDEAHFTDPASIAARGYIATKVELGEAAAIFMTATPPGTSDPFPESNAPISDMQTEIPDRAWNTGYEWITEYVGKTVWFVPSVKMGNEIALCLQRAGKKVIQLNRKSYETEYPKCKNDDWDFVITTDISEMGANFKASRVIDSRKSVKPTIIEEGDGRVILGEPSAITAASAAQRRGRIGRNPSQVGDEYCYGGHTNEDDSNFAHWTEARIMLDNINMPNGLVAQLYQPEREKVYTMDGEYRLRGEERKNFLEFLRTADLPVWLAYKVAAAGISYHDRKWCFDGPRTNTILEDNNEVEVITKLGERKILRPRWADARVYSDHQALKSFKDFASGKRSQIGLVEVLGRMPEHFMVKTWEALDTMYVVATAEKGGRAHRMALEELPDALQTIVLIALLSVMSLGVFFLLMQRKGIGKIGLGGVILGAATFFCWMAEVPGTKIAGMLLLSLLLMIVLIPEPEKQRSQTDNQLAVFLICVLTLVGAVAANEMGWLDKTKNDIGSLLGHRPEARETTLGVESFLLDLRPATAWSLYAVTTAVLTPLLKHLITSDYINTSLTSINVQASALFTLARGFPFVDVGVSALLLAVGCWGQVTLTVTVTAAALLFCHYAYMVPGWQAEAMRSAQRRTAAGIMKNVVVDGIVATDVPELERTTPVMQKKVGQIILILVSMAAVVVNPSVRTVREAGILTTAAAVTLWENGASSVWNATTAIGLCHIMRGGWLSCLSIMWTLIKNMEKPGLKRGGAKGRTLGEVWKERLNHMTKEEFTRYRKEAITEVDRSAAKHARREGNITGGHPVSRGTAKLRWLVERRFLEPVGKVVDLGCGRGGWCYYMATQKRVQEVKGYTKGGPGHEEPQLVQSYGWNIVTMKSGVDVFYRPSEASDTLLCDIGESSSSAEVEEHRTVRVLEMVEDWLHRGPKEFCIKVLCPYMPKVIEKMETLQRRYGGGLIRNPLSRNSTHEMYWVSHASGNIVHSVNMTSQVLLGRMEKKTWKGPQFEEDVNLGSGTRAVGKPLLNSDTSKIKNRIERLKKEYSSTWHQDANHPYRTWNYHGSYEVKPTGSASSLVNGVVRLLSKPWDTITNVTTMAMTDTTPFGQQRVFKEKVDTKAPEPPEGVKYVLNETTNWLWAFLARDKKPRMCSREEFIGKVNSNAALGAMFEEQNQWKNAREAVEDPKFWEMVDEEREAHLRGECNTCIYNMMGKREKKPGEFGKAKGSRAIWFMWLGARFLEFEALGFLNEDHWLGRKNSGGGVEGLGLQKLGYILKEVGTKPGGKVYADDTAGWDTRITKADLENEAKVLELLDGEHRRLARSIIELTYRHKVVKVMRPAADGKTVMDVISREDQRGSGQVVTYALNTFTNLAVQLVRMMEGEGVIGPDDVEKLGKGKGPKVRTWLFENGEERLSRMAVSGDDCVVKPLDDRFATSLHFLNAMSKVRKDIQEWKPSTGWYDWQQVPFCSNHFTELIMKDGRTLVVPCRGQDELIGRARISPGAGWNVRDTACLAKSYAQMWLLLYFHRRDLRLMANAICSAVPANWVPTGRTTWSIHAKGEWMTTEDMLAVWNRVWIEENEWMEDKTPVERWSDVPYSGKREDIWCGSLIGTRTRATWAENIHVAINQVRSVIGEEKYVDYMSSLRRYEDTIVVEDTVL
In short: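 WNV NS2B-NS3 protease at 150 nM final, preincubated 15 min with inhibitor at 50 μM. Abz-GLKRGG-3-(NO2)Y internally quenched substrate added to 50 μM final. Continuous fluorescence read for 15 min, with initial slope per second as activity.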

[2] = molecular target: Prothrombin (Homo sapiens) (UniProt P00734); experiment: Inhibition of thrombin at 25 uM preincubated for 15 mins before Boc-Val-Pro-Arg-AMC substrate addition measured after 10 mins by microtiter fluorescence plate reader analysis
dengue virus type 2 [3] = experiment: Antiviral activity against Dengue virus 2 infected in human Huh-7 cells assessed as inhibition of viral replication at 1 to 25 uM treated 4 hrs after infection measured after 24 hrs by reporter gene assay; type: functional, organism-based
Huh-7 = experiment: Cytotoxicity against human HuH7 cells assessed as reduction of cell viability at up to 100 uM after 48 hrs by luciferase assay; type: cell-based; details: huh-7, 48 h
In short: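 Huh-7-Fluc cells exposed to compounds up to 100 μM for 48 h at 37 °C, 5% CO2. Cells then lysed and luciferase activity read as a surrogate of viability, alongside visual inspection of cells.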

dengue virus type 2 [4] = experiment: Antiviral activity against Dengue virus 2 infected in human Huh-7 cells assessed as reduction of viral titers at non-cytotoxic concentration after 24 hrs by reporter gene assay relative to control; type: functional
In short: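 Huh-7 cells were infected with wild-type DenV-2 at an MOI of 1 TCID50 per cell. Compounds were added to the supernatants 4 h post-infection, with 1% final DMSO as the diluent control. Infectious titers were determined 24 h post-infection by limiting-dilution assay, with three independent experiments. Cytotoxicity was measured in Huh-7-Fluc cells after 48 h at 37 °C by luciferase read-out and visual inspection.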

Row | inhibition (Dengue virus) [%] | SMILES | further results
1 | 20.4 | CC(C)(C)NC(=O)C(=O)Cc1ccccc1 | –
2 | 18.4 | CC(C)(C)NC(=O)C(=O)/C=C/c1ccncc1 | –
3 | 36.1 | COc1ccc(/C=C/C(=O)C(=O)NC(C)(C)C)cc1OC | Activity (dengue virus type 2 [3]): Active; inhibition [1]: 31%; inhibition [2]: 22.5%
4 | 13.5 | CC(C)(C)NC(=O)C(=O)/C=C/c1ccc(C#N)cc1 | –
5 | 32.9 | CC(=O)Nc1ccc(/C=C/C(=O)C(=O)NC(C)(C)C)cc1 | –
6 | 31.3 | Cn1cc(/C=C/C(=O)C(=O)NC(C)(C)C)c2ccccc21 | –
7 | 37.6 | CC(C)(C)NC(=O)C(=O)/C=C/c1ccc(O)cc1 | inhibition [1]: 31.4%; inhibition [2]: 17.3%
8 | 17.8 | COc1cccc(/C=C/C(=O)C(=O)NC(C)(C)C)c1 | –
9 | 16.8 | CC(C)(C)NC(=O)C(=O)/C=C/c1cccc(F)c1 | –
10 | 23.3 | COc1ccccc1/C=C/C(=O)C(=O)NC(C)(C)C | –
11 | 27.6 | CC(C)(C)NC(=O)C(=O)/C=C/c1cccs1 | –
12 | 27.8 | COc1ccc(/C=C/C(=O)C(=O)NC(C)(C)C)c(OC)c1OC | –
13 | 23.3 | CC(C)(C)NC(=O)C(=O)/C=C/c1cccnc1 | –
14 | 12.9 | CC(C)(C)NC(=O)C(=O)/C=C/c1ccccc1[N+](=O)[O-] | –
15 | 15.1 | CC(C)(C)NC(=O)C(=O)/C=C/c1ccc(Br)cc1 | –
16 | 25.5 | CC(C)c1ccc(/C=C/C(=O)C(=O)NC(C)(C)C)cc1 | –

Row | inhibition (Dengue virus) [%] | SMILES | further results
17 | 13.8 | CN(C)c1ccc(/C=C/C(=O)C(=O)NC(C)(C)C)cc1 | inhibition [1]: 33.9%; inhibition [2]: 28.9%
18 | 23.9 | CC(C)(C)NC(=O)C(=O)/C=C/c1ccc(F)cc1 | –
19 | 15.9 | CC(C)(C)NC(=O)C(=O)/C=C/c1ccc(Cl)cc1 | inhibition [1]: 6.3%; inhibition [2]: 6.7%
20 | 40.6 | CC(C)(C)NC(=O)C(=O)/C=C/c1ccc(N)cc1 | inhibition [1]: 39.5%; inhibition [2]: 21.1%
21 | 9.6 | CC(C)(C)NC(=O)C(=O)/C=C/c1cccc([N+](=O)[O-])c1 | –
22 | 29.8 | CC(=O)n1cc(/C=C/C(=O)C(=O)NC(C)(C)C)c2ccccc21 | –
23 | 27.7 | CC(C)(C)NC(=O)C(=O)/C=C/c1ccccn1 | –
24 | 19.6 | C/C(=C\C(=O)C(=O)NC(C)(C)C)c1ccccc1 | –
25 | 8.9 | CC(C)(C)NC(=O)C(=O)/C=C/c1ccc2ccccc2c1 | –
26 | 0 | CC(C)(C)NC(=O)C(=O)CCc1ccccc1 | Activity (dengue virus type 2 [3]): inactive
27 | 25.6 | C/C(=C\c1ccccc1)C(=O)C(=O)NC(C)(C)C | inhibition [1]: 0%; inhibition [2]: 5.7%
28 | 26.3 | CC(C)(C)NC(=O)C(=O)/C=C/c1ccccc1 | inhibition [1]: 20%; inhibition [2]: 19.6%
29 | 6.9 | CC(C)(C)NC(=O)C(=O)c1ccccc1 | –
30 | 16.7 | COc1ccc(/C=C/C(=O)C(=O)NC(C)(C)C)cc1 | inhibition [1]: 27.3%; inhibition [2]: 14.2%
31 | 12.7 | CC(C)(C)NC(=O)C(=O)/C=C/c1ccc([N+](=O)[O-])cc1 | –

Second part, the compound before the results:

Row | SMILES | inhibition (Dengue virus) [%] | further results
32 | CC(C)(C)NC(=O)C(=O)C1CC1c1ccccc1 (stereo unspecified) | 7.4 | –
33 | COC(=O)[C@H](CO)NC(=O)C(=O)/C=C/c1ccccc1 | 35.1 | inhibition [1]: 27.5%; inhibition [2]: 12.6%
34 | CC(C)(C)NC(=O)C1(/C=C/c2ccccc2)CO1 (stereo unspecified) | 12.6 | inhibition [1]: 20.3%; inhibition [2]: 12.1%
35 | O=C(/C=C/c1ccccc1)C(=O)N1CCOCC1 | 30.8 | –
36 | O=C(/C=C/c1ccccc1)C(=O)NC1CC1 | 31.2 | inhibition [1]: 20%; inhibition [2]: 17.1%
37 | O=C(/C=C/c1ccccc1)C(=O)NC1CCCCC1 | 14.5 | –
38 | CC(C)NC(=O)C(=O)/C=C/c1ccccc1 | 23.8 | –
39 | CCCCCNC(=O)C(=O)/C=C/c1ccccc1 | 25.9 | –
40 | CNC(=O)/C=C/c1ccccc1 | 15.2 | –
41 | O=C(/C=C/c1ccccc1)C(=O)NCC1CCCO1 (stereo unspecified) | 28.9 | –
42 | O=C(/C=C/c1ccccc1)C(=O)NCc1ccccn1 | 29.4 | –
43 | CC(C)(C)NC(=O)C(O)/C=C/c1ccccc1 (stereo unspecified) | 8.2 | –
44 | CC(C)(C)NC(=O)C(=O)C1CCCCC1 | 21.5 | –
45 | CC(C)(C)NC(=O)C(=O)/C=C/c1c[nH]c2ccccc12 | 39.1 | Activity (dengue virus type 2 [3]): Active; inhibition [1]: 40.6%; Activity (Huh-7): Non-toxic; inhibition [2]: 16.9%; fold change (FC) (dengue virus type 2 [4]): 1000
46 | CC(=O)OCCNC(=O)C(=O)/C=C/c1ccccc1 | 35.8 | inhibition [1]: 29.8%; inhibition [2]: 16.3%
47 | O=C(/C=C/c1ccccc1)C(=O)NCc1ccncc1 | 29.9 | –
48 | CN(C)C(=O)C(=O)/C=C/c1ccccc1 | 29 | –
49 | CC(NC(=O)C(=O)/C=C/c1ccccc1)c1ccccc1 (stereo unspecified) | 0 | inhibition [1]: 12.2%; inhibition [2]: 5.1%
50 | O=C(/C=C/c1ccccc1)C(=O)NCCO | 26.1 | –
51 | CCC/C=C/C(=O)C(=O)NC(C)(C)C | 4.4 | –
52 | O=C(/C=C/c1ccccc1)C(=O)NCc1ccccc1 | 14.6 | –
53 | CNC(=O)C(=O)/C=C/c1ccccc1 | 26.9 | –
